Among the data in ChEMBL document CHEMBL1146601, “Antileishmanial ring-substituted ether phospholipids” (J Med Chem, 2003) are IC50 values, retold here.

Bounds are passed on as bounds.

In one test the test system is Leishmania infantum. Nature of the test: In vitro anti-leishmanial activity against promastigote cultures of Leishmania infantum MON 235. It counts as functional, organism-based. An outline of the steps: (§1)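 Promastigotes (L. donovani MHOM/IN/80/DD8/LEM 703; L. infantum MHOM/TN/80/IPT1/LEM 235) grown in RPMI 1640 with 10% FCS, L-glutamine and antibiotics at 26 °C. Seeded at 5 × 10^5 cells/mL with 3-fold medium dilutions of a 9.625 mM DMSO solution, 72 h at 26 °C. MTT added for 3 h; SDS/2-propanol stop; A550 (ref 620 nm). IC50 by Hills method.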

For the next test, the system named is Leishmania donovani. Kind of test: In vitro anti-leishmanial activity against promastigote cultures of Leishmania donovani MON 703. The format is functional, organism-based. The method, boiled down:
as §1

In general, IC50 refers to the concentration at which inhibition is half-maximal. High values mean a need for much substance, low ones inhibition by little substance. As for `CCCCCCCCCCCCCCCCOP(=O)([O-])OCC[N+](C)(C)C` [MILTEFOSINE], the figures for the IC50 in the test on Leishmania infantum and in the test with Leishmania donovani were 22.6 µM and 23.7 µM, respectively.

With `C[N+]1(CCOP(=O)([O-])OCCCCCCOc2ccccc2)CCOCC1`, the IC50 in the test with Leishmania infantum and in the test on Leishmania donovani was > 100 µM each time.

As to `C[N+]1(CCOP(=O)([O-])Oc2ccc(C34CC5CC(CC(C5)C3)C4)cc2)CCOCC1`, the IC50 with Leishmania infantum and in the test on Leishmania donovani was > 100 µM in each case.

Consider `C[N+](C)(C)CCOP(=O)([O-])OCCCCCC1C2CC3CC(C2)CC1C3` (centres undefined), for which the IC50 with Leishmania infantum is > 100 µM; in the test on Leishmania donovani it was 4.02 µM.

For the compound `C[N+](C)(C)CCOP(=O)([O-])OCC12CC3CC(CC(C3)C1)C2`, the IC50 in the test on Leishmania infantum and in the test on Leishmania donovani was > 100 µM each time.

As to `C[N+](C)(C)CCOP(=O)([O-])OCCOc1ccc2ccccc2c1`, the IC50 in the test on Leishmania infantum and in the test with Leishmania donovani was > 100 µM in each case.

As for `C[N+](C)(C)CCOP(=O)([O-])OCCCCCCOc1ccccc1`, the IC50 with Leishmania infantum and in the test with Leishmania donovani was > 100 µM in each case.

For the compound `C[N+](C)(C)CCOP(=O)([O-])OCCCCCCCCCCCC1C2CC3CC(C2)CC1C3` (centres undefined), the IC50 came out at 5.97 µM in the test on Leishmania infantum and 2.88 µM with Leishmania donovani.

As for `C[N+]1(CCOP(=O)([O-])OCCOc2ccc3ccccc3c2)CCCCC1`, the IC50 in the test with Leishmania infantum and in the test on Leishmania donovani was > 100 µM each time.

As to `C[N+](C)(C)CCOP(=O)([O-])OCCOc1ccccc1`, the IC50 in the test with Leishmania infantum and in the test on Leishmania donovani was > 100 µM throughout.

As to `CCCCCCCCCCCCCCC1CCC(OCCOP(=O)([O-])OCC[N+](C)(C)C)CC1` (centres undefined), the results for the IC50 in the test on Leishmania infantum and in the test with Leishmania donovani were 23.3 µM and 23.7 µM, respectively.

For `C[N+]1(CCOP(=O)([O-])OCCOc2ccccc2)CCOCC1`, the IC50 in the test on Leishmania infantum and in the test with Leishmania donovani was > 100 µM each time.
